Data set [1] has as its system DU-145. Put plainly: Antiproliferative activity against human DU-145 cells assessed as reduction in cell viability incubated for 72 hrs in serum deprivation condition by MTT assay. In kind it is functional, cell-based. To be noted: DU-145, 72 h. The method in brief: (§1)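 Cells seeded at 1 × 10^3 (DU145, PC-3), 6 × 10^3 (LNCaP), 2 × 10^3 (PWR-1E) or 4.5 × 10^3 (RWPE-1) per well and left to adhere 24 h. CBD (0–100 μM) then given for 72 h in serum-free medium. MTT added for 3 h at 37 °C, formazan dissolved in DMSO, absorbance read at 570 nm. Viability is % of vehicle; IC50 by nonlinear regression; at least three independent experiments.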
A general note: Formazan colour is commonly taken as a measure of viable cells.

Another data set concerns LNCaP. Put plainly: Antiproliferative activity against human LNCap cells assessed as reduction in cell viability incubated for 72 hrs in presence of 10% FBS by MTT assay. In kind it is functional, cell-based. The procedure, abridged: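 Cells left to adhere 24 h, then exposed to CBD (0–100 μM) for 72 h in medium with 10% FBS. MTT incubation 3 h at 37 °C, DMSO solubilisation, A570. Viability relative to vehicle; IC50 from nonlinear regression; at least three independent experiments.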

Data set [2] relates to PC-3. Kind of data set: Antiproliferative activity against human PC-3 cells assessed as reduction in cell count at IC50 concentration incubated for 48 hrs by flow cytometry analysis. In kind it is functional, cell-based. The method in brief: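 Six-well seeding at 4 × 10^4 (DU145) or 3 × 10^4 (PC-3) cells per well; CBD for 48 h. Supernatant and trypsinised adherent cells pooled and resuspended in ice-cold PBS. Cells counted by flow cytometry with forward/side scatter gating; at least three independent experiments.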

The subject of data set [3] is DU-145. Kind of data set: Antiproliferative activity against human DU-145 cells assessed as reduction in cell confluency at 5 to 10 uM measured after 72 hrs by Hoechst 33342 staining based high content imaging fluorescence microscopic analysis. The class given is functional. To be noted: dose 5-10 µM. The method in brief: (§2)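 DU145 or PC-3 cells seeded at 2 × 10^3 per well and given CBD at 1, 5 or 10 μM with serum for 72 h; staurosporine as positive control. Stained 30 min with Hoechst 33342 (1:5000), YO-PRO-1 (1:1000) and PI (1:1000). High-content imaging with a 63× water objective. Hoechst gave confluency, nucleus area and circularity; YO-PRO/PI gave healthy, early and late apoptotic fractions.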

Data set [4] deals with DU-145. Kind of data set: Induction of apoptosis in human DU-145 cells assessed as reduction in fraction of healthy cells at 1 to 10 uM incubated for 72 hrs by YO-PRO and propidium iodide staining based high content imaging fluorescence microscopic analysis. The class given is functional, cell-based. To be noted: dose 1-10 µM. The method in brief: as §2
For data set [5], the system named is DU-145. Kind of data set: Induction of apoptosis in human DU-145 cells assessed as early apoptotic cells at 1 to 10 uM incubated for 72 hrs by YO-PRO and propidium iodide staining based high content imaging fluorescence microscopic analysis. To be noted: dose 1-10 µM. The class given is functional, cell-based. The method in brief:
as §2

The test system of data set [6] is PC-3. Put plainly: Induction of apoptosis in human PC-3 cells assessed as late apoptotic cells at 1 to 10 uM incubated for 72 hrs by YO-PRO and propidium iodide staining based high content imaging fluorescence microscopic analysis. In kind it is functional, cell-based. To be noted: dose 1-10 µM. The procedure, abridged: as §2
For data set [7], the system named is PC-3. Kind of data set: Inhibition of cell invasion in human PC-3 cells incubated for 48 hrs by crystal violet staining based microscopic analysis relative to control. The class given is functional.
The test system of data set [8] is DU-145. Put plainly: Antiproliferative activity against human DU-145 cells assessed as reduction in cell viability incubated for 72 hrs in presence of SR141716 by MTT assay. In kind it is functional, cell-based. The method in brief: (§3)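 DU145 or PC-3 cells pretreated 1 h with SR141716 (CB1 antagonist), SR144528 (CB2 antagonist), capsazepine (TRPV1 antagonist) or LPI (GPR55 agonist), then given CBD for 72 h. MTT read-out as % of vehicle. Compared with CBD alone by t-test; at least three independent experiments.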

Data set [9] has as its system PC-3. Kind of data set: Antiproliferative activity against human PC-3 cells assessed as reduction in cell viability incubated for 72 hrs in presence of SR144528 by MTT assay. The class given is functional, cell-based. The method in brief: as §3
The subject of data set [10] is PC-3. Put plainly: Antiproliferative activity against human PC-3 cells assessed as reduction in cell viability incubated for 72 hrs in presence of LPI by MTT assay. The class given is functional, cell-based. The method in brief:
as §3

Data set [11] concerns DU-145. Put plainly: Induction of cell cycle arrest in human DU-145 cells assessed as arrest in G1/S phase by measuring reduction in CDK4 protein expression at IC50 concentration incubated for 48 hrs by Western blotting analysis. The class given is functional, cell-based. The procedure, abridged:
(§4)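 DU145 or PC-3 cells seeded at 5 × 10^4 per well and given CBD for 48 h. Lysed in ice-cold RIPA with protease/phosphatase inhibitor; 40 μg protein per lane, SDS-PAGE, PVDF transfer, milk block. Primary antibodies overnight at 4 °C, then HRP secondary 1 h at room temperature, chemiluminescence. Densitometry normalised to loading control, then to vehicle; at least three experiments.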
For orientation: Immunoblotting shows a protein as a band on a membrane.

Data set [12] has as its system DU-145. Kind of data set: Induction of cell cycle arrest in human DU-145 cells assessed as arrest in G1/S phase by measuring reduction in cyclin D3 protein expression at IC50 concentration incubated for 48 hrs by Western blotting analysis relative to control. The arrangement: scale not given: the % may be the effect or the level left. The class given is functional. The procedure, abridged:
as §4

Data set [13] concerns PC-3. Put plainly: Induction of cell cycle arrest in human PC-3 cells assessed as arrest in G1/S phase by measuring reduction in CDK2 protein expression at IC50 concentration incubated for 48 hrs by Western blotting analysis. The class given is functional, cell-based. The procedure, abridged: as §4
Data set [14] concerns DU-145. Put plainly: Induction of cell cycle arrest in human DU-145 cells assessed as arrest in G2/M phase by measuring reduction in CDK1 protein expression at IC50 concentration incubated for 48 hrs by Western blotting analysis. In kind it is functional, cell-based. The procedure, abridged:
as §4

The target of data set [15] is Serine/threonine-protein kinase AKT (Homo sapiens) (UniProt P31751+Q9Y243+P31749). Kind of data set: Inhibition of AKT phosphorylation in human PC-3 cells at IC50 concentration incubated for 48 hrs by Western blot analysis. The class given is cell-based. The procedure, abridged:
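Cells seeded at 5 × 10^4 per well and treated 48 h with an IC50 dose of CBD in DU145 or PC-3. Lysed in ice-cold RIPA with protease/phosphatase inhibitor. 40 μg protein per lane on SDS-PAGE, then PVDF. Probed overnight at 4 °C for phospho-AKT and total AKT, HRP detection. Densitometry normalised to loading control, then to vehicle. Mean ± SD, ≥3 experiments, t-test.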

Data set [16] in a line: Cytotoxicity against human PWR-1E cells assessed as cell viability incubated for 72 hrs in serum deprivation condition by MTT assay. The class given is toxicity, cell-based. The method in brief:
as §1

Data set [17] concerns PWR-1E. Kind of data set: Cytotoxicity against human PWR-1E cells assessed as reduction in cell confluency at 1 to 10 uM incubated for 72 hrs by Hoechst 33342 staining based high-content fluorescence microscopy. In kind it is toxicity. To be noted: dose 1-10 µM. The procedure, abridged: (§5)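 PWR-1E cells seeded at 2 × 10^3 per well and given CBD at 1, 2 or 10 μM without serum for 72 h. Stained with Hoechst 33342, YO-PRO-1 and PI, then imaged by high-content microscopy. Scored for confluency and for healthy, early and late apoptotic fractions; at least three independent experiments.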

Data set [18] has as its system PWR-1E. Put plainly: Induction of cell death in human PWR-1E cells assessed as reduction in nucleus circularity at 1 to 10 uM incubated for 72 hrs by Hoechst 33342 staining based high-content fluorescence microscopy. In kind it is toxicity. As to conditions: dose 1-10 µM.
For data set [19], the system named is PWR-1E. Put plainly: Induction of apoptosis in human PWR-1E cells assessed as early apoptotic cells at 1 to 10 uM incubated for 72 hrs […] and propidium iodide staining based high content imaging fluorescence microscopic analysis. In kind it is toxicity, cell-based. As to conditions: dose 1-10 µM. The procedure, abridged: as §5
For data set [20], the system named is DU-145. Kind of data set: Inhibition of cell invasion in human DU-145 cells incubated for 48 hrs by crystal violet staining based microscopic analysis. The class given is functional.

Calls of active or inactive are those of the source. The rule behind the calls is not given here.

As a reminder, the IC50 is the concentration that inhibits the measured activity by half.

Chain of Serine/threonine-protein kinase AKT (Homo sapiens) (P31749 whole entry, looked up): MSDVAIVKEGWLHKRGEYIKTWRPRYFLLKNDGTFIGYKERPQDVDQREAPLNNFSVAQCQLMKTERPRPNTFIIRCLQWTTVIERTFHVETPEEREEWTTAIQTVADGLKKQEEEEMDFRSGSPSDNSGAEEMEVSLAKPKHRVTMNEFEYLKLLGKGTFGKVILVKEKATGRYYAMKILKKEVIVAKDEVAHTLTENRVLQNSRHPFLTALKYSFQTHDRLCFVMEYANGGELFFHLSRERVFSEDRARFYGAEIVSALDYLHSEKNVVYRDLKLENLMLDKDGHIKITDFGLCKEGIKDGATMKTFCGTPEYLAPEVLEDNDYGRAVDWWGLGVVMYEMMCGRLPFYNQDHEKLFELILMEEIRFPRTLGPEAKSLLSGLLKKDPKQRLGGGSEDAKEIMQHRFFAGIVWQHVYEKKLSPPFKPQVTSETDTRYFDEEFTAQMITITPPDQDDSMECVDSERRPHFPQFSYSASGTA
Chain of Serine/threonine-protein kinase AKT (Homo sapiens) (P31751 whole entry, looked up): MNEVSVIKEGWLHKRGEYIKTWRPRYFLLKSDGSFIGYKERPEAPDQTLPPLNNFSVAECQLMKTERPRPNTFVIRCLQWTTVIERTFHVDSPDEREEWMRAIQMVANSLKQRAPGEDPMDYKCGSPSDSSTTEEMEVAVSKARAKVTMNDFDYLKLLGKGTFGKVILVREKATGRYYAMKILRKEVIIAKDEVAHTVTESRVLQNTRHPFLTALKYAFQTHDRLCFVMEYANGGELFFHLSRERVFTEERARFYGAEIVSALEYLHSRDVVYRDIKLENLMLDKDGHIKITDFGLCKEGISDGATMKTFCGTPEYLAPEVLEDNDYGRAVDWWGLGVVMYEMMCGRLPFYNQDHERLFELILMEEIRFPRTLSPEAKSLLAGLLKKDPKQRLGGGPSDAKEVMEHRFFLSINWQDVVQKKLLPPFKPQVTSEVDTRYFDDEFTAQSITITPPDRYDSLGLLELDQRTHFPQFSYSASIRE
Chain of Serine/threonine-protein kinase AKT (Homo sapiens) (Q9Y243 whole entry, looked up): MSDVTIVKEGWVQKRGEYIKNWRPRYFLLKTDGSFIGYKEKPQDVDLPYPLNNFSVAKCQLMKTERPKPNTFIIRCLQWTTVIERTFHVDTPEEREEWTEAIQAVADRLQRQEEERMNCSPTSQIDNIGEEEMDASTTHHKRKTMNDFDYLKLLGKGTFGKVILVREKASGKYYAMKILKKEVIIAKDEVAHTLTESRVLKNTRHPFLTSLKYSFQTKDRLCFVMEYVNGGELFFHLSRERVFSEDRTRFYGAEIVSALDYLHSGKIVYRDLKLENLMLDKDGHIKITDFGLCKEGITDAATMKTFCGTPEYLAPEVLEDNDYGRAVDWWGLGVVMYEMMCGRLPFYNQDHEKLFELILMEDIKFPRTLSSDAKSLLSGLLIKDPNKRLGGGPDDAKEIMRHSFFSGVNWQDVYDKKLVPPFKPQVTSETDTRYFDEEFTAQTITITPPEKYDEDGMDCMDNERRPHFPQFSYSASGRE

For the compound `C=C(C)[C@@H]1CCC(C)=C[C@H]1c1c(O)cc(CCCCC)cc1O` [CANNABIDIOL], the IC50 came out at 1.5 µM in the data set on DU-145 [1] and 18 µM in the data set on LNCaP. Also, the result in the data set on PC-3 [2], in the data set with DU-145 [3], in the data set with DU-145 [8], in the data set with PC-3 [9], with PC-3 [10] and in the data set with DU-145 [11] was Active. In addition, the outcome with PC-3 [13] and in the data set on DU-145 [14] was Active. The outcome in the data set on DU-145 [4], in the data set on DU-145 [5] and in the data set with PC-3 [6] was inactive. Further, in the data set on PC-3 [7], the “inhibition (INH)” value was roughly 30%. Moreover, the Activity in the data set with DU-145 [12] is recorded as roughly 20%; with PWR-1E [17], “Toxic”; in the data set on PWR-1E [18] it was “Toxic”; in the data set on PWR-1E [19], “Toxic”. The inhibition entry in data set [15] was “inactive”. Further, the IC50 at 72 h in [16] was 0.9 µM. In the data set on DU-145 [20], the inhibition result is “Active”.
